# Screens as filed in PubChem BioAssay.
# OX1R antag-1 = antagonists of human orexin 1 receptor (OX1R); OX1R-expressing cells, FRET antagonist read-out; inhibition, % at 6.6 µM; 330,000 compounds, 1.8% hits; in the data active = inhibition mostly above about 38%, no sharp cut-off; inactive = mostly below about 40%;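 also: 0% = agonist challenge alone and 100% = reference antagonist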
# TAAR1 ag = human TAAR1 agonism; Q96RJ0; CHO RD-HGA16 TAAR1, Fluo-8 calcium fluorescence; vehicle wells 0%, saturating PEA agonist 100%; activation, % at 3 µM; 360,000 compounds, 0.99% hits; AID 624467;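 active = activation above the mean activation of all test compounds in the run plus 3 SD, cut at about 38% in these data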
# Target sequence (Q96RJ0 whole entry, looked up): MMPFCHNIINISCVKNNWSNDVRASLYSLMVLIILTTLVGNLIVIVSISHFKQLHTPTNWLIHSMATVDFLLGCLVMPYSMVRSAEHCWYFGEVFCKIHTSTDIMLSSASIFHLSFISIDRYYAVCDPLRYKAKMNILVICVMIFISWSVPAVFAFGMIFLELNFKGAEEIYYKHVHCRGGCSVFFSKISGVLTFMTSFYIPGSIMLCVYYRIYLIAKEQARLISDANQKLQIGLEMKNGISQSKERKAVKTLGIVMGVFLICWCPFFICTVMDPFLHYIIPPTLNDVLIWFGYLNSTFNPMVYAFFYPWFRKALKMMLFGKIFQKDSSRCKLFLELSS
#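 System: CHO-derived RD-HGA16 cells with stable Gα16 and human TAAR1. Times: 17-24 h plating, Fluo-8 75 min 37 °C, 30 min RT. Measured by: calcium-sensitive Fluo-8 signal, excitation 470-495, emission 515-575 nm. Read-out basis: % activation relative to PEA EC100 response. Control set: DMSO and PEA EC100. Repeats: no replicates (n 1).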
# GPR7 antagonist = antagonists of human GPR7 (neuropeptides B/W receptor 1) | P48145 | GPR7-expressing cells, fluorescence antagonist assay | inhibition, % at 4.4 µM | 290,000 compounds, 1.1% hits; in the data active = inhibition above about 16%, passing the limit was not always enough;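 also: cells stimulated with the agonist NPW; 0% = agonist with vehicle and 100% = vehicle without agonist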
# Target sequence (P48145 whole entry, looked up): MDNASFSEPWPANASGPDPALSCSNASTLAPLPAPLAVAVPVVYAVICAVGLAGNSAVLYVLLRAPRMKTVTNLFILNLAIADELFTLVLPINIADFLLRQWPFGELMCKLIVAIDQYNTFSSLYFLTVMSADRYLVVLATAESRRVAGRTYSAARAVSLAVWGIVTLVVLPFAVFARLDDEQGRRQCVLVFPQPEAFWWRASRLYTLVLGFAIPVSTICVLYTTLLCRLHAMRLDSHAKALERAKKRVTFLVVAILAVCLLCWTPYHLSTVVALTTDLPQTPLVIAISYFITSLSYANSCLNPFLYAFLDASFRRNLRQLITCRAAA
# CHO parental Ca = counter-screen: ATP calcium response change in parental CHO cells; parental CHO-K1, ATP-induced calcium, Fluo-8 fluorescence; inhibition, % at 5.6 µM; 330,000 compounds, 0.63% hits;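 active = inhibition above that plate's mean sample inhibition plus 3 SD, cut at about 26% in these data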;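 also: 0% = ATP-challenged DMSO wells and 100% = DMSO wells without ATP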
#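 Test system: untransfected parental CHO cell line; also added: ATP stimulus; dosing: 5.6 µM, single dose; signal: calcium-sensitive Fluo-8 fluorescence; measure: percent inhibition of ATP-evoked calcium rise, normalized to controls; benchmarks: low control ATP plus DMSO, high control DMSO only; replication: one well per compound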
# TAAR1 antagonist = human TAAR1 antagonism; Q96RJ0; CHO RD-HGA16 TAAR1, Fluo-8 calcium fluorescence, antagonist; inhibition, % at 3 µM; 360,000 compounds, 1.5% hits; AID 624466;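 active = inhibition above a per-plate cutoff, the mean inhibition of test compounds on that plate plus 3 SD, cut at about 49% in these data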;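 also: 0% = DMSO plus EC80 beta-PEA response and 100% = DMSO alone without agonist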
#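 Test system: hTAAR1-expressing CHO RD-HGA16 cells, Gα16-coupled; Probe or stimulus: EC80 β-phenethylamine stimulus; Compound dosing: single nominal final test compound concentration of 3 µM; Timing: 140 s kinetic read after compound, 140 s after agonist; Signal: Fluo-8 calcium-sensitive fluorescence; Measure: % inhibition of agonist calcium response; Controls: DMSO and EC80 PEA controls.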
# OX1R antag-2 = blocks the human orexin 1 receptor; O43613; 330,000 compounds, 0.43% hits; CHO/OX1R cells, Fluo-8 calcium fluorescence, orexin A; inhibition, % at 5 µM;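 active = inhibition above its plate's threshold, mean inhibition of all tested compounds on the plate plus 3 SD, cut at about 37% in these data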;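 also: 0% = orexin A challenge wells and 100% = SB-334867-A antagonist wells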
# Numbers without * were called inactive; . = not tested or not shown; + = active, no number. Shown are actives, neighbours in structure and some others; about 4.5% of the full set was active somewhere.
SMILES,OX1R antag-1,TAAR1 ag,GPR7 antagonist,CHO parental Ca,TAAR1 antagonist,OX1R antag-2
CC1(C)CC(=O)C(CO)=C(c2cccc3ccccc23)C1=O,5,10,.,-11,5,-4
CCc1cccc(C)c1NC(=O)CSc1ncn[nH]1,-5,2,-13,29*,3,2
C[C@H](O)[C@@H]1C(=O)N2CCc3ccc(-c4cccc(F)c4)cc3[C@@H]2C[C@@H]1N(C)C(=O)Nc1ccccc1,.,1,.,.,1,.
Nc1nc2c(s1)COc1ccccc1-2,19,-1,-10,-12,-10,-11
CC(=O)N(CCc1ccccc1C)Cc1cc2cc3c(cc2[nH]c1=O)OCO3,21,2,-2,-8,-4,-5
Cc1ccc(C(C)C)c(OCc2ccc(C(=O)N/N=C/c3ccc(O)c(O)c3)cc2)c1,12,10,-7,2,32,-2
CC1CCC(C(C)C)C(OC(=O)Cn2c(-c3ccc(F)cc3)[n+](C)c3ccccc32)C1 (centres undefined),15,3,54*,14,-2,-5
COc1ccc(COc2cc(-c3cccc(OC)c3)nc3ccc(NC(=O)c4ccc(OC)cc4)cc23)cc1,21,10,5,-7,61*,-7
CCCCNC(=O)C(NC(=O)c1ccccc1)C(=O)c1ccccc1 (centres undefined),.,3,.,.,0,.
CCOC(=O)c1c(NC(=O)CSc2nc3ccccc3s2)sc(C(C)=O)c1C,33,4,-4,36*,-10,-11
CNC(=O)CC1C(=O)N(Cc2ccccc2)C(=S)N1NC(=O)c1cccc(F)c1 (centres undefined),32,10,21,-10,21,-4
O=[S@]1Oc2ccccc2-c2ccccc21,6,51*,.,-5,12,9
O=C(Oc1ccc2ccccc2c1Br)N1CCCCCC1,18,17,-6,33*,16,-15
CCc1ccc(NC(=O)CCC(=O)c2ccc(C)cc2)cc1,-12,-3,20,31*,-25,-2
COC(=O)c1ccc(N2C(=O)CC(N3CCN(c4ccccc4)CC3)C2=O)cc1 (centres undefined),30,1,19*,-6,-17,-17
CCC(=O)Nc1ccc(NC(=O)CSc2nnnn2-c2ccc3c(c2)OCCO3)cc1,2,8,-20,4,-3,-4
COc1ccc(OC)c(NC(=O)C(=O)NNC(=O)C23CC4CC(CC(C4)C2)C3)c1,27,54*,-4,-9,-19,-8
COCCn1c(-c2ccccc2)csc1=Nc1cccnc1,29,9,-4,-19,17,-31
CC1CCC(n2c(=S)[nH]c3ccccc3c2=O)CC1 (centres undefined),1,6,-14,6,16,-8
Cc1nnc(N/N=C/c2cc([N+](=O)[O-])c(N3CCC(C)CC3)cc2N2CCC(C)CC2)n1N,146*,14,7,-34,-39,-32
CC(Sc1nncn1C)C(=O)Nc1ccc(N2CCCCC2)cc1 (centres undefined),10,7,.,-14,-16,-99
O=[N+]([O-])c1ccc(CN2CCCCCC2)cc1,23,6,-9,-4,-16,-12
Cc1ccc([C@@H]2CC(=O)[C@@H]3CN(S(=O)(=O)c4ccccc4C)[C@H](c4ccc(Cl)cc4)C[C@@H]3N2S(=O)(=O)c2ccc(C)cc2)cc1,.,1,.,.,-6,.
Cc1cccc(NC(=O)c2ccc([N+](=O)[O-])o2)c1C,76*,1,-4,-1,-20,-14
Cc1[nH]nc2c1C(c1ccc3c(c1)OCO3)N(Cc1ccccc1)C2=O (centres undefined),.,-2,.,.,3,.
SMILES,OX1R antag-1,TAAR1 ag,GPR7 antagonist,CHO parental Ca,TAAR1 antagonist,OX1R antag-2
Cn1cc(S(=O)(=O)N2CCOCC2)cc1C(=O)O,7,4,.,-3,-11,15
CC(C)(C)c1ccc(-n2nc(C#N)c(Cl)cc2=O)cc1,.,13,84*,.,97*,.
CC1(C(=O)NS(=O)(=O)c2ccc(Cl)cc2)CCN1C(=O)Cc1ccsc1 (centres undefined),.,3,.,.,-1,.
COc1ccc2c(C)cc(SCC(=O)NC3CCCC3)nc2c1,4,14,.,-8,-16,-9
CCc1ccccc1NC(=O)CSc1ncn[nH]1,1,2,-3,-5,-5,1
C=CCNc1ncnc2c1ncn2[C@H]1CN(CCc2ccccc2)C[C@@H](CO)O1,.,38*,.,.,-18,.
COc1ccc(N2CCN(C(=O)CSc3ccc(C)cc3)CC2)cc1,14,4,1,-2,5,-11
O=C(Cc1c(Cl)cccc1Cl)OCC(=O)c1ccc[nH]1,.,5,.,.,12,.
CCN(CC(=O)NC(C)(C)C)C(=O)c1ccc2c(c1)S(=O)(=O)c1ccccc1C2=O,56*,2,-1,-24,-1,-29
COc1ccc(OC)c(S(=O)(=O)Nc2ccc3[nH]c(=O)[nH]c3c2)c1,-1,0,2,-7,-9,6
COc1ccc(OCc2nnc(SCC(=O)Nc3ccccc3F)o2)cc1,18,-1,1,-5,4,-11
CC(=O)Nc1ccc(NC(=O)COC(=O)C2(c3ccc(Cl)cc3)CCCC2)cc1,17,39*,2,-4,49*,-12
O=C1c2cccc3cccc(c23)C(=O)N1c1cccnc1,48*,5,-12,-15,-27,-16
CN(C(=O)COC(=O)CSc1ccc([N+](=O)[O-])cc1)c1ccccc1,8,1,.,-12,51*,-13
CCCCN1C(=O)C(CC(=O)NCCCN(C)C)CC(C(=O)N2CCOCC2)=C1C (centres undefined),.,7,.,.,-31,.
N#Cc1c(Nc2ccccc2)sc(C(=O)c2ccc(F)cc2)c1N,19,0,-9,-1,1,-17
COc1ccc(CCNC(=O)c2cc3c(=O)n4ccccc4nc3n(CCCN3CCOCC3)c2=N)cc1,51*,2,15,-15,-15,-20
Cc1ccc(NC(=O)CN(C)C(=O)C2CC(=O)N(Cc3ccccc3)C2)cc1 (centres undefined),-6,4,-7,-12,-21,-25
CN(CC(=O)Nc1cccc(F)c1)C(=O)c1ccccc1OCC(=O)Nc1cccc(C(F)(F)F)c1,17,19,.,-20,82*,-2
CCCCCCCCN1C(=O)[C@@H](CC(=O)NCc2cccc3ccccc23)C[C@@]2(C(=O)OC)C1=C[C@H](C1CCCC1)O[C@@H]2C,.,3,.,.,-14,.
C/C(=N\NC(=S)NC1CCCCC1)c1ccc(OC(F)F)cc1OC(F)F,37,0,-9,41*,23,28
Cc1cccc(OCc2nnc(SCC(=O)Nc3sc(C)c(C)c3C#N)n2C)c1,7,42*,-9,7,22,6
O=C(C1CCN(S(=O)(=O)c2cccc3nsnc23)CC1)N1CCCCC1,44*,2,-7,-2,2,-14
